Calls of active or inactive are those of the source. The rule behind the calls is not given here.
Experiments:
[1] = tested on: Panel NCI-60 (60 carcinoma cell lines); assay: Growth inhibition of human NCI60 cells at 10^-4 to 10^-8 M after 48 hrs by sulforhodamine B assay; assay type: functional, cell-based
Homo sapiens [2] = species on record: Homo sapiens; assay: Cell cycle arrest in human STO cells assessed as decrease in cell levels at G1 phase at IC50 after 48 to 72 hrs by propidium iodide staining-based flow cytometric method; assay type: functional
Procedure, shortened: (§1)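 Cells exposed to drug or 1% (v/v) DMSO control for 48 and 72 h. Adherent and floating cells fixed in 70% EtOH, then stained 30 min at 4 °C with propidium iodide 50 μg/mL, RNase and 0.05% Nonidet-P40 in PBS. Flow cytometry read ≥30000 events; G1, S and G2/M percentages fitted with the Modfit model; mean of three independent experiments.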

Homo sapiens [3] = species on record: Homo sapiens; assay: Cell cycle arrest in human MP4 cells assessed as accumulation at G2/M phase at IC50 after 48 to 72 hrs by propidium iodide staining-based flow cytometric method; assay type: functional; procedure, shortened: as §1
Tubulin (Sus scrofa) [4] = target: T1, Tubulin (Sus scrofa) (UniProt P02554+P02550); assay: Inhibition of GTP-induced porcine tubulin polymerization at 10 uM measured every minute up to 60 mins relative to control; assay type: protein assay
T1 sequence (P02550 whole entry, looked up): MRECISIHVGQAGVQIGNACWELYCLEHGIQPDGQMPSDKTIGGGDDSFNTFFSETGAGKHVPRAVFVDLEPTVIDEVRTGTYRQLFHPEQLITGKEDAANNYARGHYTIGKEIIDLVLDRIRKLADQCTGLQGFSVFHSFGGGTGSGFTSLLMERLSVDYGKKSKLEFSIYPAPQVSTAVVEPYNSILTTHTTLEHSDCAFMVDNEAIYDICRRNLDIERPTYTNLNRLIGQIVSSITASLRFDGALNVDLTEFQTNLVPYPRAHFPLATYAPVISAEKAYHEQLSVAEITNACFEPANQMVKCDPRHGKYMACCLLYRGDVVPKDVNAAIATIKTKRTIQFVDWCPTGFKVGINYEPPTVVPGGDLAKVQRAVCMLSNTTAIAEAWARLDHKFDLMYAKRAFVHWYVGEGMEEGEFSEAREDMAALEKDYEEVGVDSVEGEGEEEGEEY
T1 sequence (P02554 whole entry, looked up): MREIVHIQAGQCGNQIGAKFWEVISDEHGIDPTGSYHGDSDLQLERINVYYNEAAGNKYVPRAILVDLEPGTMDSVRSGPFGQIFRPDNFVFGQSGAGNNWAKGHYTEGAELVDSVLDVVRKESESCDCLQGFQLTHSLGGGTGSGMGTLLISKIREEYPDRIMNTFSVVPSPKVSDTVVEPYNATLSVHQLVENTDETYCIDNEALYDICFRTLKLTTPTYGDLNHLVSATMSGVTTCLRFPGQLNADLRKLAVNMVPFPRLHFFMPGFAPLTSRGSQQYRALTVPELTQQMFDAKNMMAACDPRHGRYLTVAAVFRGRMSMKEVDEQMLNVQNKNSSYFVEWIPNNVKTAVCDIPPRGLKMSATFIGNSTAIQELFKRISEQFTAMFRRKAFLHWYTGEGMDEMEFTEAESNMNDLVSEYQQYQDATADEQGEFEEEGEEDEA
Procedure, shortened: (§2)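 Test agent or taxol/vinorelbine was added at 10 μmol/L. Polymerization was started at 37 °C and followed by absorbance at 340 nm every minute up to 60 min.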

Tubulin (Homo sapiens) [5] = target: T2, Tubulin (Homo sapiens) (UniProt P68371+Q9H4B7+P0DPH7+P68366+Q13509+Q71U36+P04350+Q3ZCM7+P07437+P68363+Q9BQE3+Q6PEY2+Q13885+Q9BVA1+Q9BUF5); assay: Inhibition of tubulin polymerization in human STO cells at 2 nM after 24 hrs by Western blot analysis relative to soluble fraction of tubulin; assay type: cell-based
Tubulin (Homo sapiens) [6] = target: T2, Tubulin (Homo sapiens); assay: Inhibition of tubulin polymerization in human MP4 cells at 10 nM after 24 hrs by Western blot analysis relative to soluble fraction of tubulin; assay type: cell-based
Homo sapiens [7] = species on record: Homo sapiens; assay: Cell cycle arrest in human STO cells assessed as accumulation at G2/M phase at IC50 after 48 to 72 hrs by propidium iodide staining-based flow cytometric method; assay type: functional; procedure, shortened: as §1
Homo sapiens [8] = species on record: Homo sapiens; assay: Cell cycle arrest in human MP4 cells assessed as decrease in cell levels at G1 phase at IC50 after 48 to 72 hrs by propidium iodide staining-based flow cytometric method; assay type: functional; procedure, shortened: as §1
Homo sapiens [9] = species on record: Homo sapiens; assay: Cell cycle arrest in human STO cells assessed as decrease in cell levels at S phase at IC50 after 48 to 72 hrs by propidium iodide staining-based flow cytometric method; assay type: functional; procedure, shortened: as §1
Homo sapiens [10] = species on record: Homo sapiens; assay: Cell cycle arrest in human MP4 cells assessed as decrease in cell levels at S phase at IC50 after 48 to 72 hrs by propidium iodide staining-based flow cytometric method; assay type: functional; procedure, shortened: as §1
[11] = Cell cycle arrest in human STO cells assessed as mitotic cells at 2 nM after 72 hrs by MPM2 staining-based fluorescence microscopic analysis relative to control; assay type: functional
[12] = Cell cycle arrest in human MP8 cells assessed as mitotic cells at 13 nM after 72 hrs by MPM2 staining-based fluorescence microscopic analysis relative to control; assay type: functional
Tubulin (Sus scrofa) [13] = target: T1, Tubulin (Sus scrofa); assay: Induction of GTP-induced porcine tubulin polymerization at 10 uM measured every minute up to 60 mins relative to control; assay type: protein assay; procedure, shortened: as §2
[14] = Cell cycle arrest in human STO cells assessed as mitotic cells at 1 nM after 72 hrs by MPM2 staining-based fluorescence microscopic analysis relative to control; assay type: functional
[15] = Cell cycle arrest in human MP8 cells assessed as mitotic cells at 18 nM after 72 hrs by MPM2 staining-based fluorescence microscopic analysis relative to control; assay type: functional
[16] = Induction of apoptosis in human STO cells assessed as increase in caspase-3 catalytic activity by measuring DEVD-pNA hydrolysis at IC80 after 72 hrs by spectrofluorometric method relative to control; assay type: functional
Procedure, shortened: (§3)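 STO and MP4 cells were exposed 72 h to drug or to 1% (v/v) DMSO control, then washed, pelleted and lysed. Total protein was mixed with DEVD-pNA for 1 h at 37 °C. Hydrolysis was read fluorometrically, ex 380/em 460 nm, as relative fluorescence units. Mean of three independent experiments.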

[17] = Growth inhibition of human STO cells after 72 hrs by MTS assay; assay type: functional
Procedure, shortened: (§4)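 DMPM lines were kept in DMEM F12 with 10% heat-inactivated FBS at 37 °C, 5% CO₂. 4500 cells/well were plated 24 h, then exposed 72 h to 0.1−100 μM; vehicle was 0.01% DMSO. MTS read at OD 490 nm and expressed as % of DMSO-treated cells. Eight replicates per condition, ≥3 independent repeats. IC50 and IC80 were taken graphically from dose–response curves.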

[18] = Growth inhibition of human MP4 cells after 72 hrs by MTS assay; assay type: functional; procedure, shortened: as §4
[19] = Growth inhibition of human MP8 cells after 72 hrs by MTS assay; assay type: functional; conditions: MP8, 72 h; procedure, shortened: as §4
WI-38 = assay: Growth inhibition of human WI38 cells after 72 hrs by MTS assay; assay type: cell-based; conditions: WI-38, 72 h
Tubulin (Homo sapiens) [20] = target: T2, Tubulin (Homo sapiens); assay: Inhibition of tubulin polymerization in human STO cells at IC50 after 24 hrs by Western blot analysis relative to soluble fraction of tubulin; assay type: cell-based
Tubulin (Homo sapiens) [21] = target: T2, Tubulin (Homo sapiens); assay: Inhibition of tubulin polymerization in human MP4 cells at IC50 after 24 hrs by Western blot analysis relative to soluble fraction of tubulin; assay type: cell-based
Homo sapiens [22] = species on record: Homo sapiens; assay: Cell cycle arrest in human STO cells assessed as accumulation at G2/M phase at IC50 to IC80 by propidium iodide staining-based flow cytometric method; assay type: functional; conditions: TDE = time-dependent effect; procedure, shortened: as §1
Homo sapiens [23] = species on record: Homo sapiens; assay: Cell cycle arrest in human MP4 cells assessed as accumulation at G2/M phase at IC50 to IC80 by propidium iodide staining-based flow cytometric method; assay type: functional; conditions: TDE = time-dependent effect; procedure, shortened: as §1
Homo sapiens [24] = species on record: Homo sapiens; assay: Cell cycle arrest in human STO cells assessed as decrease in cell levels at G1 phase at IC50 to IC80 after 48 to 72 hrs by propidium iodide staining-based flow cytometric method; assay type: functional; procedure, shortened: as §1
Homo sapiens [25] = species on record: Homo sapiens; assay: Cell cycle arrest in human MP4 cells assessed as decrease in cell levels at G1 phase at IC50 to IC80 after 48 to 72 hrs by propidium iodide staining-based flow cytometric method; assay type: functional; procedure, shortened: as §1
Homo sapiens [26] = species on record: Homo sapiens; assay: Cell cycle arrest in human STO cells assessed as decrease in cell levels at S phase at IC50 to IC80 after 48 to 72 hrs by propidium iodide staining-based flow cytometric method; assay type: functional; procedure, shortened: as §1
Homo sapiens [27] = species on record: Homo sapiens; assay: Cell cycle arrest in human MP4 cells assessed as decrease in cell levels at S phase at IC50 to IC80 after 48 to 72 hrs by propidium iodide staining-based flow cytometric method; assay type: functional; procedure, shortened: as §1
[28] = Cell cycle arrest in human STO cells assessed as mitotic cells at IC50 after 72 hrs by MPM2 staining-based fluorescence microscopic analysis relative to control; assay type: functional
[29] = Cell cycle arrest in human MP8 cells assessed as mitotic cells at IC50 after 72 hrs by MPM2 staining-based fluorescence microscopic analysis relative to control; assay type: functional
Homo sapiens [30] = species on record: Homo sapiens; assay: Induction of apoptosis in human STO cells assessed as increase in caspase-3 catalytic activity by measuring DEVD-pNA hydrolysis at IC50 to IC80 by spectrofluorometric method; assay type: functional, cell-based; conditions: TDE = time-dependent effect
Homo sapiens [31] = species on record: Homo sapiens; assay: Induction of apoptosis in human MP4 cells assessed as increase in caspase-3 catalytic activity by measuring DEVD-pNA hydrolysis at IC50 to IC80 by spectrofluorometric method; assay type: functional, cell-based; conditions: TDE = time-dependent effect
[32] = Induction of apoptosis in human MP4 cells assessed as increase in caspase-3 catalytic activity by measuring DEVD-pNA hydrolysis at IC80 after 72 hrs by spectrofluorometric method relative to control; assay type: functional; procedure, shortened: as §3
[33] = Antitumor activity against human STO cells xenografted in athymic nude mouse assessed as tumor growth inhibition at 5 mg/kg, ip administrated every 7 days for 4 weeks starting from day 10 post tumor implantation relative to control; assay type: functional; conditions: read-out: TGI
Procedure, shortened: (§5)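 Female nude mice, 6−8 weeks old, given 10⁷ exponentially growing STO cells s.c. in the right flank; 8 mice/group. Drug in 10% DMSO/90% saline, 5 mg/kg ip q7dx4 from day 10 after inoculum; controls got vehicle. Tumour diameters caliper-measured weekly, TV = d²×D/2, TVI% = 100 − (mean TV treated/mean TV control × 100). Ki67 staining on formalin-fixed paraffin sections of tumours after the last treatment.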

Homo sapiens [34] = assay: Antitumor activity against human STO cells xenografted in athymic nude mouse assessed as suppression of cell proliferation at 5 mg/kg, ip administrated every 7 days for 4 weeks starting from day 10 post tumor implantation measured post last dose by Ki67 immunohistochemical staining-based assay; assay type: functional, organism-based; procedure, shortened: as §5
[35] = Toxicity in athymic nude mouse xenografted with human STO cells assessed as drug tolerance at 5 mg/kg, ip administrated every 7 days for 4 weeks starting from day 10 post tumor implantation; assay type: organism-based; conditions: in vivo
Procedure, shortened: (§6)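 Female nude mice, 6−8 weeks old, with 10⁷ exponentially growing STO cells injected subcutaneously into the right flank. Eight mice per group, randomly assigned to vehicle control or treatment. Compound was given ip in 10% DMSO / 90% saline. Tumor diameters were measured weekly by caliper.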

[36] = Toxicity in athymic nude mouse xenografted with human STO cells assessed as body weight loss at 5 mg/kg, ip administrated every 7 days for 4 weeks starting from day 10 post tumor implantation; assay type: organism-based; conditions: in vivo; procedure, shortened: as §6
[37] = Toxicity in athymic nude mouse xenografted with human STO cells assessed as mortality at 5 mg/kg, ip administrated every 7 days for 4 weeks starting from day 10 post tumor implantation; assay type: organism-based; conditions: in vivo; procedure, shortened: as §6

COc1ccc(Cn2cc3c(c2-c2cc(OC)c(OC)c(OC)c2)CCc2cnoc2-3)cc1[N+](=O)[O-]
growth inhibition (GI) [1]: Active

CCC1=C[C@@H]2CN(C1)Cc1c([nH]c3ccccc13)[C@@](C(=O)OC)(c1cc3c(cc1OC)N(C)[C@H]1[C@@](O)(C(=O)OC)[C@H](OC(C)=O)[C@]4(CC)C=CCN5CC[C@]31[C@@H]54)C2 [VINORELBINE]
Activity (Homo sapiens [2]): Active | Activity (Homo sapiens [3]): Active | inhibition (Tubulin (Sus scrofa) [4]): Active | inhibition (Tubulin (Homo sapiens) [5]): Active | inhibition (Tubulin (Homo sapiens) [6]): Active | Activity (Homo sapiens [7]): Active | Activity (Homo sapiens [8]): Active | Activity (Homo sapiens [9]): Active | Activity (Homo sapiens [10]): Active | Activity [11]: 30 - 50% | Activity [12]: 30 - 50%

COc1ccc(Cn2cc3c(c2-c2ccccc2)CCc2cnoc2-3)cc1N
growth inhibition (GI) [1]: Active

CC(=O)O[C@H]1C(=O)[C@@]2(C)[C@H]([C@H](OC(=O)c3ccccc3)[C@]3(O)C[C@H](OC(=O)[C@H](O)[C@@H](NC(=O)c4ccccc4)c4ccccc4)C(C)=C1C3(C)C)[C@]1(OC(C)=O)CO[C@@H]1C[C@@H]2O [PACLITAXEL]
Activity (Homo sapiens [2]): Active | Activity (Homo sapiens [3]): Active | Activity (Tubulin (Sus scrofa) [13]): Active | Activity (Homo sapiens [7]): Active | Activity (Homo sapiens [8]): Active | Activity (Homo sapiens [9]): Active | Activity (Homo sapiens [10]): Active | Activity [14]: 30 - 50% | Activity [15]: 30 - 50%

COc1ccc(Cn2cc3c(c2-c2ccc(O)cc2)CCc2cnoc2-3)cc1
growth inhibition (GI) [1]: Active

COc1ccc(Cn2cc3c(c2-c2cc(OC)c(OC)c(OC)c2)CCc2cnoc2-3)cc1
growth inhibition (GI) [1]: Active

COc1ccc(Cn2cc3c(c2-c2ccccc2)CCc2cnoc2-3)cc1
growth inhibition (GI) [1]: Active

COc1ccc(Cn2cc3c(c2-c2cc(OC)c(OC)c(OC)c2)CCc2cnoc2-3)cc1N
fold change (FC) [16]: 38.5 | growth inhibition (GI) [1]: Active | IC50 [17]: 70 nM | IC50 [18]: 160 nM | IC50 [19]: 130 nM | IC50 (WI-38): > 100000 nM | inhibition (Tubulin (Homo sapiens) [20]): Active | inhibition (Tubulin (Homo sapiens) [21]): Active | inhibition (Tubulin (Sus scrofa) [4]): Active | Activity (Homo sapiens [22]): Tde | Activity (Homo sapiens [23]): Tde | Activity (Homo sapiens [24]): Active | Activity (Homo sapiens [25]): Active | Activity (Homo sapiens [26]): Active | Activity (Homo sapiens [27]): Active | Activity [28]: 30 - 50% | Activity [29]: 30 - 50% | Activity (Homo sapiens [30]): Tde | Activity (Homo sapiens [31]): Tde | fold change (FC) [32]: 35 | inhibition in vivo at 5 mg/kg [33]: 59% | Activity (Homo sapiens [34]): Active | Activity [35]: Non-Toxic | Activity [36]: Non-Toxic | Activity [37]: Non-Toxic

COc1ccc(Cn2cc3c(c2-c2ccc(OC)cc2)CCc2cnoc2-3)cc1
growth inhibition (GI) [1]: Active

Reference: ChEMBL document CHEMBL4428051, “Preclinical Activity of New [1,2]Oxazolo[5,4-e]isoindole Derivatives in Diffuse Malignant Peritoneal Mesothelioma” (J Med Chem, 2016)
